Assay results reported in ChEMBL document CHEMBL4732173, “Easily accessed nitroquinolones exhibiting potent and selective anti-tubercular activity” (Eur J Med Chem, 2021).

Tests used:
[1] = Solubility of the compound in screening media; assay type: physicochemical
[2] = Solubility of the compound in DMSO; assay type: physicochemical
Mycobacterium ulcerans = assay: Antibacterial activity against Mycobacterium ulcerans assessed as bacterial metabolic acativity at 10 ug/ml incubated for 8 days followed by addition of Alamar blue for 3 days by Alamar blue dye based fluorescence analysis; assay type: functional; details: dose 10 µg/ml; time 8 day
Outline: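 Tested in triplicate. Remaining metabolic activity (%PC) was calculated as blank-corrected fluorescence of each treated well divided by that of the untreated control.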

Row | Structure (SMILES) | solubility [1] | solubility [2] | Activity (Mycobacterium ulcerans)
1 | N#Cc1cccc(Cn2cc(C(=O)NCCOCCO)c(=O)c3cc([N+](=O)[O-])ccc32)c1 | Soluble | Insoluble | 
2 | N#Cc1cccc(Cn2cc(C(=O)NCCNCCO)c(=O)c3cc([N+](=O)[O-])ccc32)c1 | Soluble | Insoluble | >90%
3 | O=C(NO)c1cn(Cc2cccc(Cl)c2)c2ccc([N+](=O)[O-])cc2c1=O | Soluble | Insoluble | 
4 | O=C(NCCNCCO)c1cn(Cc2ccc(F)cc2)c2ccc([N+](=O)[O-])cc2c1=O | Soluble | Insoluble | >90%
5 | O=C(NCCN1CCOCC1)c1cn(Cc2cccc(Cl)c2)c2ccc([N+](=O)[O-])cc2c1=O | Soluble | Insoluble | 
6 | O=C(NCCOCCO)c1cn(Cc2ccc(F)cc2)c2ccc([N+](=O)[O-])cc2c1=O | Soluble | Insoluble | >90%
7 | CCOC(=O)c1c[nH]c2c(C(F)(F)F)cc([N+](=O)[O-])cc2c1=O | Soluble | Insoluble | >90%
8 | COCCNC(=O)c1cn(Cc2cccc(Cl)c2)c2ccc([N+](=O)[O-])cc2c1=O | Soluble | Insoluble | >90%
9 | O=C(NCCNCCO)c1cn(Cc2cccc(F)c2)c2ccc([N+](=O)[O-])cc2c1=O | Soluble | Insoluble | >90%
10 | O=C(NCCN1CCOCC1)c1cn(Cc2cccc(Br)c2)c2ccc([N+](=O)[O-])cc2c1=O | Soluble | Insoluble | 
11 | N#Cc1cccc(Cn2cc(C(=O)NO)c(=O)c3cc([N+](=O)[O-])ccc32)c1 | Soluble | Insoluble | 
12 | COCCNC(=O)c1cn(Cc2cccc(C#N)c2)c2ccc([N+](=O)[O-])cc2c1=O | Soluble | Insoluble | 
13 | O=C(NO)c1cn(Cc2cccc(F)c2)c2ccc([N+](=O)[O-])cc2c1=O | Soluble | Insoluble | 
14 | O=C(NCCN1CCOCC1)c1cn(Cc2cccc(F)c2)c2ccc([N+](=O)[O-])cc2c1=O | Soluble | Insoluble | 
15 | N#Cc1cccc(Cn2cc(C(=O)O)c(=O)c3cc([N+](=O)[O-])ccc32)c1 | Soluble | Insoluble | 
16 | COCCNC(=O)c1cn(Cc2cccc(F)c2)c2ccc([N+](=O)[O-])cc2c1=O | Soluble | Insoluble | 
17 | COCCNC(=O)c1cn(Cc2ccc(F)cc2)c2ccc([N+](=O)[O-])cc2c1=O | Soluble | Insoluble | >90%
18 | O=C(NO)c1cn(Cc2cccc(Br)c2)c2ccc([N+](=O)[O-])cc2c1=O | Soluble | Insoluble | 
19 | O=C(NCCOCCO)c1cn(Cc2cccc(Cl)c2)c2ccc([N+](=O)[O-])cc2c1=O | Soluble | Insoluble | 
20 | O=C(NCCOCCO)c1cn(Cc2cccc(F)c2)c2ccc([N+](=O)[O-])cc2c1=O | Soluble | Insoluble | 
21 | COCCNC(=O)c1cn(Cc2ccc(C#N)cc2)c2ccc([N+](=O)[O-])cc2c1=O | Soluble | Insoluble | 
22 | N#Cc1ccc(Cn2cc(C(=O)NCCOCCO)c(=O)c3cc([N+](=O)[O-])ccc32)cc1 | Soluble | Insoluble | 
23 | N#Cc1ccc(Cn2cc(C(=O)NCCNCCO)c(=O)c3cc([N+](=O)[O-])ccc32)cc1 | Soluble | Insoluble | 
